Assay results published in ChEMBL document CHEMBL3414569, “Amino acid modified xanthone derivatives: novel, highly promising membrane-active antimicrobials for multidrug-resistant Gram-positive bacterial infections” (J Med Chem, 2015).
In brackets after ≈: the same amount, converted by molar mass.

Legend:
Staphylococcus aureus [1] = test: Antimicrobial activity against Staphylococcus aureus DM4001 by broth macrodilution method; format: functional
Summary of the method: (§1)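 Broth macrodilution MIC in Mueller Hinton broth following CLSI guidelines. Inoculum was prepared by direct colony suspension from an 18−20 h tryptic soy agar plate.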

Staphylococcus aureus [2] = test: Antimicrobial activity against methicillin resistant Staphylococcus aureus DM21455 in absence of 4% BSA by broth macrodilution method; format: functional; summary of the method: as §1
Staphylococcus aureus [3] = test: Antimicrobial activity against methicillin resistant Staphylococcus aureus DM21455 in presence of 4% BSA by broth macrodilution method; format: functional
Summary of the method: (§2)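 MIC by CLSI broth macrodilution in Mueller Hinton broth, with BSA added to the bacterial suspension at a final 4% w/v. Inoculum was made by direct colony suspension from an 18−20 h tryptic soy agar plate.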

Staphylococcus aureus [4] = test: Antimicrobial activity against Staphylococcus aureus ATCC 29213 in absence of 4% BSA by broth macrodilution method; format: functional; summary of the method: as §1
Staphylococcus aureus [5] = test: Antimicrobial activity against Staphylococcus aureus ATCC 29213 in presence of 4% BSA by broth macrodilution method; format: functional; summary of the method: as §2
Staphylococcus aureus [6] = test: Antimicrobial activity against methicillin resistant Staphylococcus aureus DM21455 by broth macrodilution method; format: functional; summary of the method: as §1
Staphylococcus aureus [7] = test: Antimicrobial activity against methicillin resistant Staphylococcus aureus DM09809R by broth macrodilution method; format: functional; summary of the method: as §1
Bacillus cereus = test: Antimicrobial activity against Bacillus cereus ATCC 11778 by broth macrodilution method; format: functional
Summary of the method: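 CLSI broth macrodilution in Mueller Hinton broth. Inoculum was made by direct colony suspension from colonies on an 18−20 h tryptic soy agar plate. The value is the MIC.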

[8] = Induction of hemolysis in New Zealand white rabbit RBC after 1 hr; format: cell-based, Oryctolagus cuniculus, Erythrocyte; details: New Zealand white, red blood cells (RBC)
Summary of the method: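 Fresh red blood cells isolated from New Zealand white rabbits. Lysis measured over a compound concentration series; HC50 taken as the concentration lysing 50% of RBCs.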

Staphylococcus aureus [9] = test: Antimicrobial activity against Staphylococcus aureus ATCC 29213 by broth macrodilution method; format: functional; summary of the method: as §1
Staphylococcus aureus [10] = test: Antimicrobial activity against Staphylococcus aureus ATCC 29213 at 0.5 times MIC measured after 17 passages by multistep passage drug resistance selection study relative to wild type Staphylococcus aureus ATCC 29213 before passage; format: functional
Summary of the method: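 Multipassage selection in S. aureus ATCC29213 across an eight-concentration dilution series. Growth was read after 20−22 h. Bacteria growing at 0.5 × MIC were repassaged into a fresh series, 17 passages in total. Resistance was defined as a more than 4-fold rise over the initial MIC.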

Staphylococcus aureus [11] = test: Antimicrobial activity against Staphylococcus aureus ATCC 29213 infected in mouse cornea infection model assessed as reduction in viable bacterial count at 0.3% solution applied topically 5 times/day dosed 1 day after infection relative to control; format: functional
Summary of the method: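 Mouse cornea given three superficial 1 mm scratches on one eye under ketamine/xylazine, then 10 μL of S. aureus ATCC 29213 suspension (1 × 10^8 CFU/mL in USP phosphate buffer) applied topically. Treated topically 5 times/day from day 1 postinfection; PBS negative control; 4 mice/group killed on days 1, 2 and 3. Corneas homogenized in 0.9% NaCl with 0.25% BSA, plated in duplicate on TSA (48 h, 35 °C); log10 CFU/cornea.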

[12] = Retention time of the compound; format: physicochemical
Summary of the method: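 Reverse-phase HPLC of 20 μL injections of a 10 μg/mL sample at 1 mL/min. Gradient: 5−55% ACN over 5 min, then 55−95% over 15 min.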

[13] = Selectivity index, ratio of HC50 for induction of hemolysis in New Zealand white rabbit RBC to MIC for Staphylococcus aureus DM4001
[14] = Selectivity index, ratio of HC50 for induction of hemolysis in New Zealand white rabbit RBC to MIC for Staphylococcus aureus DM21455
[15] = Selectivity index, ratio of HC50 for induction of hemolysis in New Zealand white rabbit RBC to MIC for Staphylococcus aureus DM09809R
[16] = Selectivity index, ratio of HC50 for induction of hemolysis in New Zealand white rabbit RBC to MIC for Bacillus cereus ATCC 11778

Row | Compound | MIC (Staphylococcus aureus [1]) [µg/mL] | MIC (Staphylococcus aureus [6]) [µg/mL] | MIC (Staphylococcus aureus [7]) [µg/mL] | MIC (Bacillus cereus) [µg/mL] | HC50 at 1 h [8] [µg/mL] | further results
1 | COc1c(OCCCCBr)cc2oc3cc(OCCCCBr)c(CCC(C)C)c(O)c3c(=O)c2c1CCC(C)C | > 50 |  |  |  |  | 
2 | CCCCCCCCCC(=O)N[C@@H](Cc1c[nH]c2ccccc12)C(=O)N[C@H](CC(N)=O)C(=O)N[C@@H](CC(=O)O)C(=O)N[C@@H]1C(=O)NCC(=O)N[C@@H](CCCN)C(=O)N[C@@H](CC(=O)O)C(=O)N[C@H](C)C(=O)N[C@@H](CC(=O)O)C(=O)NCC(=O)N[C@H](CO)C(=O)N[C@@H]([C@H](C)CC(=O)O)C(=O)N[C@@H](CC(=O)c2ccccc2N)C(=O)O[C@@H]1C |  |  |  |  |  | MIC (Staphylococcus aureus [2]): 0.39 µg/mL (≈ 0.241 µM); MIC (Staphylococcus aureus [3]): 6.25 µg/mL; MIC (Staphylococcus aureus [4]): 0.39 µg/mL (≈ 0.241 µM); MIC (Staphylococcus aureus [5]): 6.25 µg/mL
3 | CCN(CC)CCCCOc1cc2oc3cc(OCCCCN(CC)CC)c(OC)c(CCC(C)C)c3c(=O)c2c(O)c1CCC(C)C | 3 (≈ 4.48 µM) |  |  |  |  | 
4 | COc1c(OCC(=O)O)cc2oc3cc(OCC(=O)O)c(CC=C(C)C)c(O)c3c(=O)c2c1CC=C(C)C | > 50 | > 50 | > 50 | > 50 | > 400 | 
5 | COC(=O)C(CCCCN)NC(=O)COc1cc2oc3cc(OCC(=O)NC(CCCCN)C(=O)OC)c(OC)c(CC=C(C)C)c3c(=O)c2c(O)c1CC=C(C)C (stereo not drawn) | 6 (≈ 7.4 µM) | 12 (≈ 14.8 µM) | 6 (≈ 7.4 µM) | 12 (≈ 14.8 µM) | 39 | 
6 | COc1c(N2CCNC(C)C2)c(F)cc2c(=O)c(C(=O)O)cn(C3CC3)c12 (stereo not drawn) [GATIFLOXACIN] |  |  |  |  |  | MIC (Staphylococcus aureus [9]): 0.1 µg/mL (≈ 0.266 µM); Ratio (Staphylococcus aureus [10]): 64; Ratio (Staphylococcus aureus [11]): 2.06
7 | COc1c(OCC(=O)N[C@@H](CCCNC(=N)N)C(=O)OC(C)(C)C)cc2oc3cc(OCC(=O)N[C@@H](CCCNC(=N)N)C(=O)OC(C)(C)C)c(CC=C(C)C)c(O)c3c(=O)c2c1CC=C(C)C | 12 (≈ 12.6 µM) | 12 (≈ 12.6 µM) | 12 (≈ 12.6 µM) | 12 (≈ 12.6 µM) | 79 | Retention_time [12]: 9.51 min; Selectivity Index [13]: 7; Selectivity Index [14]: 7; Selectivity Index [15]: 7; Selectivity Index [16]: 7
8 | O=c1c2ccc(OCCCCBr)cc2oc2cc(OCCCCBr)cc(O)c12 | > 50 |  |  |  |  | 
9 | H-GIGKFLKKAKKFGKAFVKILKK-NH2 [PEXIGANAN] | 12.5 | 12.5 | 25 | 12.5 | 120 | Selectivity Index [13]: 2; Selectivity Index [14]: 2; Selectivity Index [15]: 2; Selectivity Index [16]: 2; MIC (Staphylococcus aureus [2]): 12.5 µg/mL; MIC (Staphylococcus aureus [3]): 200 µg/mL; MIC (Staphylococcus aureus [4]): 12.5 µg/mL; MIC (Staphylococcus aureus [5]): 200 µg/mL
10 | COC(=O)C(Cc1cnc[nH]1)NC(=O)COc1cc2oc3cc(OCC(=O)NC(Cc4cnc[nH]4)C(=O)OC)c(OC)c(CC=C(C)C)c3c(=O)c2c(O)c1CC=C(C)C (stereo not drawn) | > 50 | > 50 | > 50 | > 50 | > 400 | 
